Autophagy mod: modulators of autophagy. MEF GFP-LC3 puncta imaging; test concentration mostly 10 µM. calls only at 10 µM (by protocol). 190,000 compounds, 0.98% hits. AID 463193;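 active means percentage of spot-positive cells more than 3 SD above its plate mean, without a fluorescence outlier flag or 80% toxicity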
MT stabilize HCS: stabilizes microtubules in HeLa cells; HeLa tubulin immunostaining HCS, 24 h; share of cells brighter than vehicle mean+2SD; % tubulin-high responders, % at 10 µM; 200,000 compounds, 0.83% hits;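 active means plate Z-score above 3 for both tubulin-high and condensed-nucleus cell shares, with cell loss under 80%, at 10 µM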;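 further: anti alpha tubulin signal scored within the nucleus-defined area of each cell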
CHOP inhibitor: blocks CHOP induction under ER stress; CHO-K1 CHOP-promoter luciferase, tunicamycin-induced, 15-18 h; 220,000 compounds, 3.8% hits; inhibition, % at 10 µM;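 active means compounds that reduced the stress-induced luciferase reporter signal by more than about 70% of percent inhibition, limit read from the data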
L major viab: inhibitors of Leishmania major promastigote growth; Leishmania major promastigotes, resazurin fluorescence viability; inhibition, % at 10 µM; 200,000 compounds, 9% hits; AID 1063; in the data active means inhibition above about 50%;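 further: promastigotes grown with compound for 44 hours at 28 °C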
b-catenin transl: modulators of beta-catenin nuclear translocation | HeLa beta-catenin nuclear translocation, immunofluorescence imaging | 190,000 compounds, 0.3% hits | AID 1665 | nuclear translocation activity, % at 5 µM;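 active means nuclear translocation activity above 50% at 5 µM, with a well cell count of 50 or more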;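 further: per-cell ratio of nuclear to cytoplasmic median beta-catenin stain intensity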
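Assay system: human HeLa cells, native beta-catenin; doses: 5 µM primary, 0.02–20 µM confirmation; incubation: compound treatment 24 h, 37°C, 5% CO2; technique: fluorescence imaging of beta-catenin antibody stain plus DAPI; measure: % activation, nuclear-to-cytoplasmic median beta-catenin signal ratio per cell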
Dynein cargo inh: dynein cargo transport inhibition. 3617.4 mouse cells, GR-EGFP nuclear translocation imaging; test concentration mostly 20 µM; stimulated with dexamethasone, 1 µM; stronger effect = lower value. z-score, hits read low. 220,000 compounds, 0.47% hits. AID 1381;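 active means plate z-score of nuclear minus cytoplasmic receptor signal below a set negative limit, without overly bright fluorescence or cell loss, cut at about -3.5 in these data, passing the limit was not always enough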;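 further: z-score of nuclear minus cytoplasmic ring GR-EGFP intensity difference per well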
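Buffer or medium: tetracycline-free induction medium containing charcoal-stripped FBS / Reagent: dexamethasone agonist, 1.0 µM final, for 30 min / Technique: automated 10x imaging of fixed Hoechst-stained cells / Times: induction 48 h, compound 1 h, agonist 30 min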
A number is an active result; n = inactive; x = no result shown; + = active, no number. Compounds with a hit are over-represented: about 12% of the library has one in this group of screens.

SMILES	Autophagy mod	MT stabilize HCS	CHOP inhibitor	L major viab	b-catenin transl	Dynein cargo inh
COc1ccc(NC(=O)c2ccc(Cl)c(NC(=O)c3ccncc3)c2)cc1	n	n	n	76	n	n
CCCC(=O)Nc1cccc(-c2cn3cccnc3n2)c1	n	n	n	90.5	n	n
CCC1=C/C(=C/N(C)c2ccccc2)C(=O)S1	n	n	n	n	x	n
CCCn1c(SCC(=O)NC(C)(C)C)nnc1-c1ccco1	n	n	n	n	n	n
CCN(CC)S(=O)(=O)c1ccc(OC)c(NC(=O)c2cc([N+](=O)[O-])ccc2Cl)c1	n	n	n	n	n	n
Cc1ccc(CNCc2cccnc2)cc1	n	n	n	93	n	n
NC(=O)COc1ccccc1/C=C1/SC(=O)N(CC(=O)N2CCc3ccccc3C2)C1=O	n	n	n	95	n	n
O=C(N/N=C/c1cccc(Oc2ccccc2)c1)c1cccc(Br)c1	n	n	n	95.0	n	n
O=C(NC(=S)NCc1ccccc1)C1CCCCC1	n	n	89	n	n	n
COc1ccc(N(CCC#N)S(=O)(=O)c2cccc3nsnc23)cc1	n	n	n	n	n	n
C(=N\N1CCN(Cc2ccccc2)CC1)/c1ccc(-c2ccccc2)cc1	n	n	n	n	n	n
O=C(/C=C/c1cccc([N+](=O)[O-])c1)N1CCN(S(=O)(=O)c2cccs2)CC1	n	n	n	66	n	n
OC(CNCc1ccc(F)cc1)(c1ccc(F)cc1)c1ccc(F)cc1	n	n	72	n	x	x
COc1ccc(C(C(=O)NC(C)(C)C)N(Cc2ccco2)C(=O)CCC(=O)Nc2cc(C)on2)cc1 (centres undefined)	n	n	n	87.2	n	n
COc1ccc2o/c(=N\O)c(C(=O)Nc3ccccc3OC)cc2c1	n	n	n	97	n	-4.2
CN(CC(=O)Nc1nc2ccccc2s1)S(=O)(=O)c1ccc(Br)cc1	n	n	n	n	n	n
Cc1ccc(SCC(=O)Nc2ccc(N3CCN(C)CC3)c(F)c2)c(C)c1	n	n	n	100	n	n
CCOC(=O)N1CCN(C(=O)CCSc2ccccc2)CC1	n	n	n	n	n	n
CCOc1ccc(-c2cc(C(=O)N3CCN(C)CC3)c3ccccc3n2)cc1	n	n	n	n	x	n
COc1ccc(Cn2c(O)c(C=Nc3ccc(O)cc3)c3ccccc3c2=O)cc1	n	n	85	94	n	n
CCOC(=O)N1CCC(NCCNC(=O)c2ccccc2Cl)CC1	n	n	n	83.9	n	n
COc1ccc(CNCc2cn(-c3cccc(F)c3)nc2-c2ccc(C)o2)cc1	n	n	n	95.9	n	n
Cc1cccc(C2CC3(CC(C)(C)NC(=S)N3)Oc3cc(O)ccc32)c1 (centres undefined)	n	n	n	n	n	n
COc1ccc(-c2csc(C3=C(O)CN(Cc4ccc(S(N)(=O)=O)cc4)C3=N)n2)cc1OC	n	n	n	n	n	n
O=C(O)c1ccc(N2CCCCS2(=O)=O)cc1	n	n	n	n	n	n
SMILES	Autophagy mod	MT stabilize HCS	CHOP inhibitor	L major viab	b-catenin transl	Dynein cargo inh
CC1CCCC(C)N1/N=C/c1ccc(C#N)cc1 (centres undefined)	n	n	n	n	n	n
CCn1cc([N+](=O)[O-])c(C(=O)N2N=C(c3ccc4ccccc4c3)CC2c2ccccc2O)n1 (centres undefined)	n	n	n	n	n	n
O=C(NNC(=O)C1CCCO1)c1ccc(F)cc1 (centres undefined)	n	n	n	n	n	n
O=C1CC(c2ccccc2F)C2=C(COC2=O)N1 (centres undefined)	n	n	n	n	n	n
Cc1ccc(C)c(N2CCN(C(=O)Cc3cn(C)c4ccccc34)CC2)c1	n	n	74	n	n	n
CC1CCc2sc(C(=O)N=Nc3c(O)[nH]c4ccccc34)cc2C1 (centres undefined)	n	n	n	n	n	n
CC(C)CCNC(=O)c1cccc(S(=O)(=O)N2CCc3ccccc32)c1	n	n	n	n	n	n
Cc1ccc(C)c2sc(NC(=O)c3ccc(N4CCCCC4)c([N+](=O)[O-])c3)nc12	n	n	n	81	n	n
COc1ccc(C(C(=O)NCC2CCCO2)N(C(=O)CNC(=O)c2cccs2)c2ccc(C(C)=O)cc2)cc1OC (centres undefined)	n	n	n	n	n	n
COc1ccc(Cl)cc1C(=O)Nc1ccc(CN2CCCCC2)cc1	n	n	n	98	n	n
CC/C(O)=C1\C(=O)CC(c2ccccc2)CC1=NCCc1c(C)[nH]c2ccc(C)cc12 (centres undefined)	n	n	n	73.5	n	n
CCN(CC)S(=O)(=O)c1cccc(NC(=O)COC(=O)/C=C/c2ccco2)c1	n	n	n	57	x	n
Cc1cnc(C(=O)Nc2ccccc2-c2nnn(CC(=O)NC3CCCC3)n2)cn1	+	n	n	n	n	n
COc1ccc2oc(=Nc3cc(F)ccc3F)c(C(N)=O)cc2c1	+	n	n	58.8	x	n
COc1ccc(CN(C(=O)CSc2nnc(-c3c[nH]c4ccccc34)o2)c2ccc(F)cc2)cc1OC	n	n	n	n	n	n
O=c1n(-c2ccccc2)c(=O)n(Cc2ccccn2)n1Cc1ccccn1	n	n	n	n	x	n
Cc1ccc(-n2c(C)cc(C(=O)CN3CCOCC3)c2C)cc1	n	n	n	n	n	n
Cc1cc(N2CCC(C)CC2)nc2cccc(O)c12	n	n	82	n	n	n
Cc1nn(-c2ccccc2)c(Cl)c1/C=N/NC(=O)OC(C)(C)C	n	n	n	n	n	n
CCN(Cc1ccccc1)c1ccc(/C=N/NS(=O)(=O)c2cccc([N+](=O)[O-])c2)cc1	n	n	n	n	n	n
COc1cccc(/C=N/NC(=O)C(=O)NCc2cccnc2)c1O	n	n	n	98.3	n	n
Cc1cc(N/N=C/c2ccccc2[N+](=O)[O-])nc(-n2nc(C)cc2C)n1	x	x	n	x	n	n
O=C1/C(=C\c2cccnc2)Sc2ccccc21	n	n	n	100	n	n
FC(F)(F)c1cccc(NC(=S)N2CCN(c3ccccc3)CC2)c1	n	n	80	n	n	n
O=C(NCc1ccco1)C1CC(c2cccc([N+](=O)[O-])c2)=NO1 (centres undefined)	n	n	n	n	n	n
COC(=O)c1c(NC(=O)CC2Sc3ccc(C(F)(F)F)cc3NC2=O)sc(C)c1C (centres undefined)	n	n	n	n	n	n
CCC(C(=O)O)N1C(=O)C2CCCCC2C1=O (centres undefined)	x	x	n	x	n	n
CCOc1ccc(S(=O)(=O)N2CCN(C)CC2)c(C)c1C	n	n	n	n	n	n
CN(C)c1ccc(C(=O)c2ccccc2C(=O)O)cc1[N+](=O)[O-]	n	n	n	n	n	n
Cc1ccc2nc(N(CCN(C)C)C(=O)/C=C/c3cccs3)sc2c1	n	n	n	83	x	n
